Screening data (PubChem BioAssay)
Most compounds without a hit are left out; they make up all but 2.2% or so of the library.
SUMO1-SIM PPI = modulators of human SUMO1-mediated protein-protein interactions. actives 0.33% (n = 360,000). inhibition, % at 20 µM. SUMO1 binding to a labelled peptide, TR-FRET, 1 h; in the data active means inhibition above about 37%
LMPTP inh = LMPTP (human) inhibition | recombinant LMPTP-A, OMFP fluorogenic substrate, fluorescence intensity | inhibition, % at 20 µM | actives 0.22% (n = 360,000) | AID 651560;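 active means compounds that cut the enzyme signal by at least half of the control window in the single-dose screen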
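Assay system: LMPTP-A phosphatase enzyme | Input: 0.625 nM enzyme | Also added: Fluorogenic phosphatase substrate OMFP at 400 µM final | Compound dosing: One test concentration per compound, 20 µM, with 3% DMSO overall | Schedule: 50 min enzyme reaction at room temperature, protected from light | Signal: Fluorescence intensity | Benchmarks: no-enzyme and uninhibited controls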
GRK2 aptamer HTS = inhibitors of human GRK2 displacing RNA aptamer | P25098 | bead flow cytometry, FAM-aptamer displacement from GRK2 | inhibition of aptamer binding, % at 10 µM | actives 0.59% (n = 330,000) | AID 488847;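 active means inhibition of aptamer binding above 40%, roughly 3 SD of noise, on plates passing a quality check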;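 further: median bead fluorescence of bound FAM aptamer so fluorescent compounds give negative values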
Scp1 inh = inhibitors of human Scp-1 phosphatase; Q9GZU7; Recombinant Scp1, phosphopeptide, malachite green phosphate absorbance; inhibition, % at 20 µM; actives 0.88% (n = 340,000); AID 493091;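 active means inhibition above about 50% at 20 µM, limit read from the data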
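Assay system: SCP-1 catalytic fragment, aa 76-261 | Buffer or medium: Tris acetate buffer pH 5.5 with MgCl2 and Tween-20 | Compound: One concentration, 20 µM, with 1.0% DMSO | Also added: Phospho 17-mer peptide substrate | Signal: Absorbance at 630 nm | Incubation: 45 min enzyme reaction at room temperature | Measure: % inhibition of SCP-1 phosphate liberation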
STEP block = STEP (human) phosphatase inhibition. actives 0.25% (n = 360,000). inhibition, % at 20 µM. recombinant STEP, OMFP fluorogenic substrate, fluorescence. P54829. AID 588621;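 active means inhibition at 20 µM, scaled per plate between control wells, above about 37%, limit read from the data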
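material = STEP tyrosine phosphatase | reagent = fluorogenic phosphatase substrate OMFP at 25 µM final | doses = single compound dose of 20 µM, 1% DMSO final | schedule = 20 min reaction, room temperature, in the dark | measured by = fluorescence, 480/540 nm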
DNMT1 block = DNMT1 (human) enzyme inhibition; DNMT1 molecular beacon, Hinp1I cleavage, fluorescence; inhibition (reported as % activation of signal), % at 10 µM; actives 0.83% (n = 360,000); AID 588458; P26358; in the data active means inhibition above about 50%
Of the large screens only hits and unclear results are named; the others gave an inactive call; ! = not confirmed by another sample.

CSc1nc(C)c2c(n1)N(c1ccc(C(C)C)cc1)CC2	SUMO1-SIM PPI 56
O=C(Nc1cc(S(=O)(=O)N2CCOCC2)ccc1Cl)c1ccncc1	none
CC(=O)NC(c1ccccc1)c1nc(-c2cccc(C#N)c2)cs1 (stereo unspecified)	none (no result: GRK2 aptamer HTS, Scp1 inh)
N#Cc1cn(-c2ccccc2)nc1-c1ccccc1	SUMO1-SIM PPI 45.4
Cc1cc(NS(=O)(=O)c2ccc(Nc3nc(-c4sc(N)nc4C)cs3)cc2)no1	SUMO1-SIM PPI 51, DNMT1 block 86
FC(F)(F)c1cnc(Oc2ccccc2-c2nnco2)c(Cl)c1	GRK2 aptamer HTS 58
Cc1ccccc1Nc1cc(C)c2c(O)cccc2n1	LMPTP inh 67
CCn1cc(C(=O)O)c(=O)c2cnc(N3CCN(C(=S)NC(=O)c4ccc(OC)cc4)CC3)nc21	LMPTP inh 65
Cc1nc(-c2ccccc2)sc1-c1nc(-c2ccncc2)ncc1S(=O)(=O)c1ccccc1	SUMO1-SIM PPI 47
O=C(COc1ccccc1C(=O)N/N=C\c1ccc(O)c(O)c1)N/N=C/c1ccc(O)c(O)c1	Scp1 inh 61.4
Cc1[nH]c2ccc(C(=O)OCC(=O)Nc3cccc(S(N)(=O)=O)c3)cc2c1C	SUMO1-SIM PPI 60.3
Cc1ccc(-c2nc3ccccc3nc2-c2ccccc2)cc1	none
O=S(=O)(Nc1cc(Sc2ncn[nH]2)c(O)c2ccccc12)c1ccccc1	SUMO1-SIM PPI 85 (no result: GRK2 aptamer HTS)
CC(=O)OCC(=O)C12OC(C)(C)OC1CC1C3CC=C4CC(O)CCC4(C)C3CCC12C (stereo unspecified)	none (no result: GRK2 aptamer HTS)
O=S(=O)(c1ccccc1)c1nnn2c1nc(NC1CCN(Cc3ccccc3)CC1)c1ccccc12	LMPTP inh 66
CN1C(=O)/C(=C/c2ccc(-c3ccccc3[N+](=O)[O-])o2)SC1=Nc1ccc(Cl)c(C(=O)O)c1	SUMO1-SIM PPI 39
O=C(Nc1nccs1)c1ccc(CSc2ccccc2)o1	LMPTP inh 48.5
NC(Cc1ccc(Cl)cc1)c1csc(Nc2ccc(C(F)(F)F)cn2)n1 (stereo unspecified)	none (no result: GRK2 aptamer HTS, Scp1 inh)
COc1cc(CN2CCC(C(=O)N3CCN(c4ccccc4F)CC3)CC2)cc(OC)c1OC	none
CCn1nc(NC(=O)COC)c2cc3cc(C)ccc3nc21	none
Cc1ccc(C)c(N2C(=O)c3ccc(C(=O)Nc4ccccn4)cc3C2=O)c1	none (no result: GRK2 aptamer HTS, Scp1 inh)
O=C(NCCCn1ccnc1)/C(=C\c1cccs1)NC(=O)c1ccco1	GRK2 aptamer HTS 41
C/C(=N/NC(=O)c1cc(O)c(O)c(O)c1)c1ccc([N+](=O)[O-])cc1	Scp1 inh 50 (no result: GRK2 aptamer HTS)
CCCN(C(=O)c1cc(-c2ccco2)nc2ccccc12)c1c(N)n(Cc2ccccc2)c(=O)[nH]c1=O	Scp1 inh 74
Cc1cc(C)n2nc3nc(N4CCCCC4)nc(-c4ccco4)c3c2n1	DNMT1 block 54
CC(C)(C)c1ccc(C(=O)NNc2cc(N3CCCCC3)nc(N3CCCCC3)n2)cc1	none
C=C(C)CN(CC)c1nc(N)c2c(N)nc3c(c2c1C#N)CC(=O)N3C12CC3CC(CC(C3)C1)C2	none
CS/C(=N\S(=O)(=O)c1cccs1)NC(=O)CSc1nc2ccccc2s1	SUMO1-SIM PPI 37.9!
Nc1nccnc1C(=O)OCC(=O)Nc1ccc2[nH]c(=O)[nH]c2c1	SUMO1-SIM PPI 80
CC(=O)N1CCc2cc(S(=O)(=O)CCC(=O)NCc3ccc4c(c3)OCO4)ccc21	none
O=C(N/N=C/c1ccccn1)c1cccc([N+](=O)[O-])c1	none
Cc1cc(C)nc(SCC(=O)NCc2ccco2)n1	none
COc1ccc2nc(C)cc(SCC(=O)N/N=C/c3ccc(O)c(O)c3)c2c1	LMPTP inh 57
O=C(CN1CCN(S(=O)(=O)c2ccc(Cl)cc2)CC1)c1ccc(O)c(O)c1	LMPTP inh 59
CC(C)C[C@@H](COCc1cccc(Cl)c1)N1CCN(C(=O)c2ccc(C(F)(F)F)cc2)CCC1=O	none (no result: GRK2 aptamer HTS, Scp1 inh, STEP block, DNMT1 block)
CCCCNC(=O)c1cnc(Cc2c[nH]c3ccccc23)c(I)c1	none (no result: GRK2 aptamer HTS, Scp1 inh)
